In paper PMC4681580 (Journal of immunology (Baltimore, Md. : 1950), 2015):
No end group written: not given here.

What was measured:
rTAP1/TAP2a (wild type) = biological target: T1, rTAP1/TAP2a (wild type) (Rattus norvegicus, UniProt P36370+P36372); assay: Competitive inhibition of TC6R crosslinking, wild type TAP; assay type: binding
T1 sequence (P36370 1-725): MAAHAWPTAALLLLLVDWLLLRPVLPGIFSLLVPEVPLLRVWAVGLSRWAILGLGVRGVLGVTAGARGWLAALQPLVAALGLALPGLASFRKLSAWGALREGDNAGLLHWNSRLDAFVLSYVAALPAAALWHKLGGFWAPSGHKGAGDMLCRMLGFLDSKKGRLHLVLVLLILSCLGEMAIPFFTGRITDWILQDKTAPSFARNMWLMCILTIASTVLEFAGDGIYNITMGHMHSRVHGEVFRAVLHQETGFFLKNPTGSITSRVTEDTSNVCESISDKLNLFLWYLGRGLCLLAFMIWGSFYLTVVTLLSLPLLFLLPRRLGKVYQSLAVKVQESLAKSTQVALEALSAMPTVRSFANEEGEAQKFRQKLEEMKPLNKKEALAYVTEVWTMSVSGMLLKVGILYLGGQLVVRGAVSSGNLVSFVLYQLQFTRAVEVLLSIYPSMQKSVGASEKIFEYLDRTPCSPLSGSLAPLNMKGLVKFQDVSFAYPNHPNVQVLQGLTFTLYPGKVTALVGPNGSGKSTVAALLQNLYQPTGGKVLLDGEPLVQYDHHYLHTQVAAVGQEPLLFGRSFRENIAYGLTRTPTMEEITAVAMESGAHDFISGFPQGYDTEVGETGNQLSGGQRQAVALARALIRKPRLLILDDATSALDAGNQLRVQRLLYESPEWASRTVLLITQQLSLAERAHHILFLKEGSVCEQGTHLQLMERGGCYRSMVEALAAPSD
T1 sequence (P36372 1-703): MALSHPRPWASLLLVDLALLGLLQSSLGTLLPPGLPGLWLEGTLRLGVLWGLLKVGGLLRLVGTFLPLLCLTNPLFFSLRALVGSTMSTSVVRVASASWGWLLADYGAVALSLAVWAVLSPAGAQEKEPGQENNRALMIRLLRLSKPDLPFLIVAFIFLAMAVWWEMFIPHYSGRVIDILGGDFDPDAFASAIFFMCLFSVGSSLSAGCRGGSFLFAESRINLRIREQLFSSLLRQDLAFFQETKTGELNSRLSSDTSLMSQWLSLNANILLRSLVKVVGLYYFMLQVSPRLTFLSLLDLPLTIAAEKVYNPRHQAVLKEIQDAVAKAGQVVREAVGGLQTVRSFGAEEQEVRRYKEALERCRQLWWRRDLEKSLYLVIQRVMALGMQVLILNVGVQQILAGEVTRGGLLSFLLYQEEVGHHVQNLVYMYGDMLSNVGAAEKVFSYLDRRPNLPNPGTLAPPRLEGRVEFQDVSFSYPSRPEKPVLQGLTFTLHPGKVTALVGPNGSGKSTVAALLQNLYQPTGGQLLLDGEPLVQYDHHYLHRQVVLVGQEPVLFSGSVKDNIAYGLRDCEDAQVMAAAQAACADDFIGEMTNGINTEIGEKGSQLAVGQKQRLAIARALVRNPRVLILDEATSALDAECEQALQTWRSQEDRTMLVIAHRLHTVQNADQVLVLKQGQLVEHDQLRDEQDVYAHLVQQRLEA
Outline: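 Rat TAP1/TAP2a expressed in baculovirus-infected Sf21 microsomes. Microsomes were incubated with 1 μM FITC-lysine peptide with Cys at position 6, plus unlabeled competitor peptide, on ice for 10 min in PBS pH 7.4. BMOE was added (0.2 mM final) for 10 min at room temperature and quenched with 10 mM DTT. Products were resolved by SDS-PAGE and fluorescence imaged at 520 nm.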

rTAP1/TAP2a(E218M) = biological target: T2, rTAP1/TAP2a(E218M) (Rattus norvegicus, UniProt P36370+P36372, E218M); assay: Peptide transport assay, E218M mutant; assay type: biochemical; conditions: FITC-labeled peptide 1 μM, 37 °C, 5 min, with or without 5 mM ATP
T2 sequence (P36370 1-725): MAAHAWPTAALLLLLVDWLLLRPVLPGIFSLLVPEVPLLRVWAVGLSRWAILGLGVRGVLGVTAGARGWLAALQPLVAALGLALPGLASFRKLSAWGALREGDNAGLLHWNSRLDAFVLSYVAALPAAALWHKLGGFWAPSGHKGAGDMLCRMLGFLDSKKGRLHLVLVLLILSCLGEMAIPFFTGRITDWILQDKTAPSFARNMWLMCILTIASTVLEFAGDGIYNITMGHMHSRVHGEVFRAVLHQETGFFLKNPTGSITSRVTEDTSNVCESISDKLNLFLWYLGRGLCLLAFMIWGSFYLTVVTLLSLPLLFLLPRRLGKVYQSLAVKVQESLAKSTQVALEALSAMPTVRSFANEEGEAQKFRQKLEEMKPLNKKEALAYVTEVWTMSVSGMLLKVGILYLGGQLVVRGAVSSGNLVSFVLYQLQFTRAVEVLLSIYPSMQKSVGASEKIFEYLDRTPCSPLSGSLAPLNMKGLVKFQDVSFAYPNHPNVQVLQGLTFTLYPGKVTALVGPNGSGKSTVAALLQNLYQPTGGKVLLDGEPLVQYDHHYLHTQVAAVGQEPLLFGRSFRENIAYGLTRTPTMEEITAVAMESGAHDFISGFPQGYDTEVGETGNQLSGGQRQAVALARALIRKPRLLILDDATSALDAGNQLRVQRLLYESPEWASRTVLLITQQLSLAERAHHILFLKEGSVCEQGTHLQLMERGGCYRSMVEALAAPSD
T2 sequence (P36372 1-703 E218M): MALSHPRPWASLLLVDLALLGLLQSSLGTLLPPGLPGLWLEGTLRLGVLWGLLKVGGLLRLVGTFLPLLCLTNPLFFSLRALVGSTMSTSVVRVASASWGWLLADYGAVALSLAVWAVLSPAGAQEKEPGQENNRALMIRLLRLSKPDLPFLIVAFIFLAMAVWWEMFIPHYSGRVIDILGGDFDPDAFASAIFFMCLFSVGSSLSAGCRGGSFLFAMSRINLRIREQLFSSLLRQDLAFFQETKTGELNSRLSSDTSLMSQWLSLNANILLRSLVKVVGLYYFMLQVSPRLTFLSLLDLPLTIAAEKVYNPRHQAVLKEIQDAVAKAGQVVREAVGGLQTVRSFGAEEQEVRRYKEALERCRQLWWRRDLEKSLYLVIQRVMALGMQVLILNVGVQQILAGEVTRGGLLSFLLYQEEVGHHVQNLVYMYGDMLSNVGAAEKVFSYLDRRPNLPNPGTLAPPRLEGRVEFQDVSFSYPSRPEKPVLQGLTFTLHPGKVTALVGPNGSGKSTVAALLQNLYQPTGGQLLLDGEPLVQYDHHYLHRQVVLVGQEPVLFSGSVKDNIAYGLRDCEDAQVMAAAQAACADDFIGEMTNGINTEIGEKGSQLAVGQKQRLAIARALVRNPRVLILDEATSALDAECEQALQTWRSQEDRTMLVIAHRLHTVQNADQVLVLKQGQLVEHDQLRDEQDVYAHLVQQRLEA
Outline: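 Sf21 cells were grown to confluence and infected with baculoviruses (MOI 5–20) expressing His-tagged rTAP1 and Flag-tagged rTAP2 variants; microsomes were made after 72 h. Lysis was in 1% NP40, and glycosylated peptide was recovered on Con A-Sepharose. Fluorescence was read in triplicate to give +ATP/−ATP ratios, normalized to wild type (100%) and TAP-free microsomes (0%). Paired two-tailed t-tests were applied.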

effect of mutation on transport efficiency versus wild type (rTAP1/TAP2a(E218M))	Substance	IC50 (rTAP1/TAP2a (wild type)) [nM]
	RYWANATKSR [RR]	300
did not significantly affect	TVDNK*TAYV	
